pIC50: −log10 of the molar value.
How the values were obtained:
Mus musculus [1] = test: Antiinflammatory activity in Kunming mouse assessed as inhibition of xylene-induced ear edema at 20 mg/kg, po after […]rs; format: functional
How it was run: (§1)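 Male Kunming mice receive the agent orally as a suspension in 0.5% CMC; the vehicle group gets CMC alone. After 30 min, 0.03 ml xylene is applied to both surfaces of the right ear, and the left ear serves as control. At 2 h, mice are killed and 7-mm ear punches are weighed. Edema is taken as right minus left punch weight, and inhibition is calculated versus vehicle. n = 11; ANOVA.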

Mus musculus [2] = test: Antiinflammatory activity in Kunming mouse assessed as inhibition of xylene-induced ear edema at 30 mg/kg, po after […]rs; format: functional; how it was run: as §1
[3] = Permeability from apical to basolateral side of human Caco-2 cell membrane; format: ADME, cell-based
Mus musculus [4] = test: Antiinflammatory activity in Kunming mouse assessed as inhibition of xylene-induced ear edema at 5 mg/kg, po after […]rs; format: functional; how it was run: as §1
Mus musculus [5] = test: Gastrointestinal toxicity in mouse assessed as tail bleeding time at 200 mg/kg, po after 30 mins; format: organism-based; parameters: dose 200 mg/kg, route oral; conditions: in vivo, 0.5 h
How it was run: (§2)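 Male mice (18–22 g) are dosed orally and compared with an NS group. At 30, 45, 60 and 90 min after dosing, each mouse is restrained in a tube holder and a 2-mm cut is made on the tail. Blood is wiped away every 30 s until flow stops, and the time to cessation is recorded.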

[6] = Permeability from basolateral to apical side of human Caco-2 cell membrane; format: ADME, cell-based
Mus musculus [7] = test: Gastrointestinal toxicity in mouse assessed as tail bleeding time at 200 mg/kg, po after 45 mins; format: organism-based; parameters: dose 200 mg/kg, route oral; conditions: in vivo, 0.75 h; how it was run: as §2
Caco-2 = test: Ratio of permeability from apical to basolateral side over basolateral to apical side of human Caco-2 cell membrane; format: ADME, cell-based
[8] = Inhibition of bovine brain PKC; parameters: species or system Bos taurus
Mus musculus [9] = test: Gastrointestinal toxicity in mouse assessed as tail bleeding time at 200 mg/kg, po after 60 mins; format: organism-based; parameters: dose 200 mg/kg, route oral; conditions: in vivo, 1 h; how it was run: as §2
Mus musculus [10] = test: Gastrointestinal toxicity in mouse assessed as tail bleeding time at 200 mg/kg, po after 90 mins; format: organism-based; parameters: dose 200 mg/kg, route oral; conditions: in vivo, 1.5 h; how it was run: as §2
Mus musculus [11] = test: Antiinflammatory activity in Kunming mouse assessed as inhibition of xylene-induced ear edema at 10 mg/kg, po after […]rs; format: functional; how it was run: as §1

CC(=O)Oc1ccccc1C(=O)O [ASPIRIN]
inhibition in vivo at 20 mg/kg (Mus musculus [1]): 40.7% | inhibition in vivo at 30 mg/kg (Mus musculus [2]): 40.7%

C[C@@H]1O[C@@H](c2ccc(Cl)cc2)OC[C@H]1N
inhibition in vivo at 20 mg/kg (Mus musculus [1]): 66.7% | Papp A→B [3]: 11.9 ×10⁻⁶ cm/s | inhibition in vivo at 5 mg/kg (Mus musculus [4]): 39.4% | Time (Mus musculus [5]): 118.3 s | Papp B→A [6]: 7.01 ×10⁻⁶ cm/s | Time (Mus musculus [7]): 118.9 s | Ratio (Caco-2): 1.7 | pIC50 [8]: 2.96 | Time (Mus musculus [9]): 118.5 s | Time (Mus musculus [10]): 118.7 s | inhibition in vivo at 10 mg/kg (Mus musculus [11]): 54.5%

C[C@@H]1O[C@H](C=Cc2ccccc2)OC[C@H]1N
inhibition in vivo at 20 mg/kg (Mus musculus [1]): 51.6% | Papp A→B [3]: 10.3 ×10⁻⁶ cm/s | Time (Mus musculus [5]): 120.7 s | Papp B→A [6]: 7.06 ×10⁻⁶ cm/s | Time (Mus musculus [7]): 120.2 s | Ratio (Caco-2): 1.46 | pIC50 [8]: 2.77 | Time (Mus musculus [9]): 117.6 s | Time (Mus musculus [10]): 117.7 s

C[C@@H]1O[C@@H](C=Cc2ccccc2)OC[C@H]1N
inhibition in vivo at 20 mg/kg (Mus musculus [1]): 52.9% | Papp A→B [3]: 10.2 ×10⁻⁶ cm/s | Time (Mus musculus [5]): 117.2 s | Papp B→A [6]: 7.17 ×10⁻⁶ cm/s | Time (Mus musculus [7]): 118.6 s | Ratio (Caco-2): 1.43 | pIC50 [8]: 2.79 | Time (Mus musculus [9]): 118.4 s | Time (Mus musculus [10]): 119.2 s

C[C@@H]1O[C@@H](c2ccc([N+](=O)[O-])cc2)OC[C@H]1N
inhibition in vivo at 20 mg/kg (Mus musculus [1]): 78.5% | Papp A→B [3]: 13 ×10⁻⁶ cm/s | inhibition in vivo at 5 mg/kg (Mus musculus [4]): 42.3% | Time (Mus musculus [5]): 118.4 s | Papp B→A [6]: 6.96 ×10⁻⁶ cm/s | Time (Mus musculus [7]): 119.2 s | Ratio (Caco-2): 1.87 | pIC50 [8]: 3.05 | Time (Mus musculus [9]): 117.2 s | Time (Mus musculus [10]): 118.9 s | inhibition in vivo at 10 mg/kg (Mus musculus [11]): 58%

C[C@@H]1O[C@H](c2ccc([N+](=O)[O-])cc2)OC[C@H]1N
inhibition in vivo at 20 mg/kg (Mus musculus [1]): 77.9% | Papp A→B [3]: 12.9 ×10⁻⁶ cm/s | inhibition in vivo at 5 mg/kg (Mus musculus [4]): 40.1% | Time (Mus musculus [5]): 117.8 s | Papp B→A [6]: 6.9 ×10⁻⁶ cm/s | Time (Mus musculus [7]): 118.1 s | Ratio (Caco-2): 1.86 | pIC50 [8]: 3.03 | Time (Mus musculus [9]): 118.8 s | Time (Mus musculus [10]): 119 s | inhibition in vivo at 10 mg/kg (Mus musculus [11]): 56.7%

C[C@@H]1O[C@H](c2ccc(Cl)cc2)OC[C@H]1N
inhibition in vivo at 20 mg/kg (Mus musculus [1]): 67.9% | Papp A→B [3]: 11.7 ×10⁻⁶ cm/s | inhibition in vivo at 5 mg/kg (Mus musculus [4]): 29.8% | Time (Mus musculus [5]): 119.6 s | Papp B→A [6]: 6.88 ×10⁻⁶ cm/s | Time (Mus musculus [7]): 118.6 s | Ratio (Caco-2): 1.7 | pIC50 [8]: 2.94 | Time (Mus musculus [9]): 118.7 s | Time (Mus musculus [10]): 118.6 s | inhibition in vivo at 10 mg/kg (Mus musculus [11]): 46.2%
